Active and inactive are the calls of the source. The calls are words filed in the database; no cut-off is given here. A value given as a limit tells only on which side of the number the result lay.

We go through one compound from ChEMBL document CHEMBL4033780, “Lipidated Brartemicin Analogues Are Potent Th1-Stimulating Vaccine Adjuvants” (J Med Chem, 2018).

For data set [1], the target named is T1, C-type lectin domain family 4 member E (Mus musculus) (UniProt Q9R0Q8).
T1 sequence (whole entry): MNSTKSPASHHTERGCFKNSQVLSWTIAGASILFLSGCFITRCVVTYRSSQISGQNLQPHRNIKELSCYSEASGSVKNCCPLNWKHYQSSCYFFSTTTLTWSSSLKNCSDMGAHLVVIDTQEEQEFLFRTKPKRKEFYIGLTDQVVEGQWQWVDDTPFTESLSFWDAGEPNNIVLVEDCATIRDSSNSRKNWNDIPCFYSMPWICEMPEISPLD
Kind of data set: Agonist activity at mincle in wild type C57BL/6 mouse GM-CSF derived BMDM assessed as increase in MIP2 release at 0.1 to 1 nmol after 24 hrs by sandwich ELISA. A digest of the protocol: (§1)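 Wild-type or Mincle−/− C57BL/6 bone marrow was cultured 8 days with GM-CSF 50 ng/mL in complete RPMI. Macrophages were detached with Acutase and seeded on ligand-coated plates (0.1 or 1 nmol/well); LPS 100 ng/mL was used as comparator. Supernatant was taken at 24 h and TNF, IL-6, IL-1β and MIP-2 measured by sandwich ELISA. Representative of three experiments in triplicate (±SD).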
(In an ELISA, binding on a coated surface is turned into a signal by an enzyme label.)

Data set [2] is filed under the species Mus musculus. Kind of data set: Adjuvant activity in immunized C57BL/6 mouse assessed as increase in OVA-specific IgG production in serum at 0.3 umol treated with ovalbumin for 7 days followed by stimulation with OVA for 7 days and restimulation with OVA measured 24 to 48 hrs post OVA challenge. The class given is functional. An outline of the steps: (§2)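 Sera were taken on days 0, 7 and 14 from C57BL/6 mice sensitized s.c. with emulsion containing OVA 200 μg ± adjuvant 0.3 μmol and footpad-challenged with OVA on day 7. OVA-specific IgG, IgG1, IgG2b and IgG2c were measured by ELISA with HRP-coupled anti-mouse secondaries. EC50 was taken from absorbance at 450 nm plotted against log serum concentration.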

For data set [3], the target named is T1, C-type lectin domain family 4 member E (Mus musculus). The data set can be described thus: Agonist activity at mincle in wild type C57BL/6 mouse GM-CSF derived BMDM assessed as increase in IL-6 release at 0.1 to 1 nmol after 24 hrs by sandwich ELISA. A digest of the protocol:
as §1

The target is the same in data set [4]. The data set can be described thus: Agonist activity at mincle in wild type C57BL/6 mouse GM-CSF derived BMDM assessed as increase in TNF release at 0.1 to 1 nmol after 24 hrs by sandwich ELISA. A digest of the protocol:
as §1

Data set [5] deals with T2, C-type lectin domain family 4 member E (Homo sapiens) (UniProt Q9ULY5).
T2 sequence (whole entry): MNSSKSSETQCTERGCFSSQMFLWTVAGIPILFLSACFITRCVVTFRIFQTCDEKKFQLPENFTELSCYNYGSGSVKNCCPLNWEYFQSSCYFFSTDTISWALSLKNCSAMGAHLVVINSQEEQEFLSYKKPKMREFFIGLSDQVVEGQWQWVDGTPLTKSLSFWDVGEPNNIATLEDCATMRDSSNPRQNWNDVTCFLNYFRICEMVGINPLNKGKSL
The data set can be described thus: Binding affinity to recombinant human mincle extracellular domain fused with human IgG Fc expressed in HEK293T cells at 0.1 nmol by ELISA. The settings on record: HEK-293T. The class given is cell-based.

Data set [6] in a line: Toxicity in Atlantic horseshoe crab blood limulus amebocyte lysate by chromogenic endotoxin test. The settings on record: limulus polyphemus. An outline of the steps:
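Endotoxin was measured by chromogenic Limulus amebocyte lysate assay at a sensitivity of ≤0.1 EU/mL.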

Data set [7] has as its system BMDM. The data set can be described thus: Immunostimulatory activity in mincle-/- C57BL/6 mouse GM-CSF derived BMDM assessed as increase in IL-6 release at […] after 24 hrs by sandwich ELISA method. The class given is functional, cell-based. A digest of the protocol:
as §1

Data set [8] concerns the target T1, C-type lectin domain family 4 member E (Mus musculus). Kind of data set: Agonist activity at mincle in wild type C57BL/6 mouse GM-CSF derived BMDM assessed as increase in IL-1beta release at 0.1 to 1 nmol after 24 hrs by sandwich ELISA. An outline of the steps: as §1
The species named for data set [9] is Mus musculus. The data set can be described thus: Adjuvant activity in immunized C57BL/6 mouse assessed as increase in IL-17 production in spelnocytes at 0.3 umol treated with ovalbumin for 7 days followed by stimulation with OVA for 7 days and restimulation with OVA measured 24 to 48 hrs post OVA challenge. The class given is functional, cell-based. A digest of the protocol:
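C57BL/6 mice (8–12 wk) given s.c. oil-in-water emulsion (mineral oil/Tween-80/PBS 9:1:90) holding OVA 200 μg ± adjuvant 0.3 μmol; controls were OVA alone or no OVA. Footpad challenge with OVA 100 μg on day 7, spleens taken day 14. Splenocytes restimulated with OVA 10, 30 or 100 μg/mL. Cell number read at 450 nm after 3 h with a count reagent; IFN-γ and IL-17 measured by ELISA.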

For data set [10], the species on record is Mus musculus. Kind of data set: Adjuvant activity in immunized C57BL/6 mouse assessed as increase in OVA-specific IgG1 production in serum at 0.3 umol treated with ovalbumin for 7 days followed by stimulation with OVA for 7 days and restimulation with OVA measured 24 to 48 hrs post OVA challenge relative to control. The class given is functional. An outline of the steps: as §2

Data set [11] relates to BMDM. Kind of data set: Immunostimulatory activity in mincle-/- C57BL/6 mouse GM-CSF derived BMDM assessed as increase in MIP2 release at […] after 24 hrs by sandwich ELISA method. The class given is functional, cell-based. A digest of the protocol: as §1
In data set [12] the target is T1, C-type lectin domain family 4 member E (Mus musculus). Kind of data set: Agonist activity at mouse mincle coupled with FcRgamma expressed in 2B4-NFAT-GFP reporter cells after 18 hrs by flow cytometric analysis. Format: cell-based. An outline of the steps:
(§3)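 2B4 NFAT-GFP reporter cells expressing mouse or human Mincle plus FcRγ were placed on plates coated with ligand at 0.01, 0.1 or 1 nmol/well; cells expressing FcRγ only served as negative control. Ligand was coated from isopropanol, 0.05 mM, and solvent evaporated. After 18 h, cells were harvested, stained with propidium iodide and GFP read by flow cytometry. Mean of three experiments in duplicate (±SEM).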
(In general: A flow cytometer gives signals particle by particle.)

Data set [13] addresses T2, C-type lectin domain family 4 member E (Homo sapiens). The data set can be described thus: Agonist activity at human mincle coupled with FcRgamma expressed in 2B4-NFAT-GFP reporter cells after 18 hrs by flow cytometric analysis. Format: cell-based. A digest of the protocol: as §3
Data set [14] addresses T1, C-type lectin domain family 4 member E (Mus musculus). Kind of data set: Binding affinity to recombinant mouse mincle extracellular domain fused with human IgG Fc expressed in HEK293T cells at 0.1 nmol by ELISA. The class given is cell-based. The conditions noted are these: HEK-293T.
For data set [15], the system named is BMDM. The data set can be described thus: Immunostimulatory activity in mincle-/- C57BL/6 mouse GM-CSF derived BMDM assessed as increase in IL-1beta release at […] after 24 hrs by sandwich ELISA method. Format: functional, cell-based. An outline of the steps:
as §1

For data set [16], the species on record is Mus musculus. The data set can be described thus: Adjuvant activity in immunized C57BL/6 mouse assessed as increase in OVA-specific IgG2b production in serum at 0.3 umol treated with ovalbumin for 7 days followed by stimulation with OVA for 7 days and restimulation with OVA measured 24 to 48 hrs post OVA challenge. The class given is functional.
For data set [17], the species on record is Mus musculus. The data set can be described thus: Adjuvant activity in immunized C57BL/6 mouse assessed as footpad swelling at 0.3 umol treated with ovalbumin for 7 days followed by stimulation with OVA for 7 days measured 24 to 48 hrs post OVA challenge. The class given is functional.
The subject of data set [18] is Th1. The data set can be described thus: Immunostimulatory activity in OT-2 TCR transgenic mouse CD4+ Th1 cells co-cultured with C57BL/6 mouse BMDM assessed as increase in IFNgamma release at 0.1 nmol after 48 hrs by ELISA. The class given is functional, cell-based. An outline of the steps:
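OT-II CD4+ T cells (1×10^5) were cocultured with GM-CSF bone-marrow cells (1×10^4) on wells coated with glycolipid 0.1 nmol/well or isopropanol only, with OVA323–339 peptide at 0, 0.1 or 1 μM. Supernatant was collected after 48 h and IFN-γ and IL-17 measured by ELISA. Representative of two experiments in triplicate (±SD).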

Take `CCCCCCCCCCCCCCCCCCOc1ccc(C(=O)OC[C@H]2O[C@H](O[C@H]3O[C@H](COC(=O)c4ccc(OCCCCCCCCCCCCCCCCCC)cc4O)[C@@H](O)[C@H](O)[C@H]3O)[C@H](O)[C@@H](O)[C@@H]2O)c(O)c1`: the outcome in data set [1], in [2], in [3], in data set [4], in data set [5] and in data set [8] was Active. For the same compound, the result in data set [14] and in [16] was Active. In addition, the Activity result in data set [6] is “<= 0.1 EU/ml”; in [12], “Dose-dependent effect”; in data set [13] it was “Dose-dependent effect”. Moreover, the result in [7], in data set [9], in data set [11], in [15], in [17] and in data set [18] was inactive. Also, the “fold change (FC)” value in data set [10] worked out at 2.
